Experimental data: ChEMBL document CHEMBL4196034, “Family-wide analysis of aminoacyl-sulfamoyl-3-deazaadenosine analogues as inhibitors of aminoacyl-tRNA synthetases” (Eur J Med Chem, 2018)
Calls of active or inactive are those of the source. No cut-off for these calls is given here.

Target: Isoleucine--tRNA ligase (Escherichia coli K-12) (UniProt P00956)
Experiment: (§1) Inhibition of Isoleucyl-tRNA synthetase in Escherichia coli K-12 BW28357 S30 extract assessed as reduction in tRNA aminoacylation at 2.5 uM preincubated for 5 mins followed by Escherichia coli tRNA and 14C-labeled isoleucine addition measured after 5 mins by liquid scintillation counting method relative to control
Settings: not given
Summary of the method: (§2)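 E. coli K-12 BW28357 cells were grown in LB to A600 0.5, washed in 20 mM Tris.HCl, 10 mM MgCl2, 100 mM KCl, pH 8.0, then sonicated in the same buffer plus 1 mM DTT. The lysate was spun at 15,000 g. Inhibitor (2.5 µM) was preincubated with extract for 5 min. Aminoacylation mix: 30 mM Tris pH 8.0, 5 g/L E. coli tRNA, 3 mM ATP, 8 mM MgCl2, 40 µM 14C-amino acid. Reaction ran at room temperature. TCA precipitation after 5 min, then scintillation counting. Activity was expressed relative to the no-compound control, average of three experiments.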

Chain of Isoleucine--tRNA ligase (Escherichia coli K-12) (P00956 whole entry): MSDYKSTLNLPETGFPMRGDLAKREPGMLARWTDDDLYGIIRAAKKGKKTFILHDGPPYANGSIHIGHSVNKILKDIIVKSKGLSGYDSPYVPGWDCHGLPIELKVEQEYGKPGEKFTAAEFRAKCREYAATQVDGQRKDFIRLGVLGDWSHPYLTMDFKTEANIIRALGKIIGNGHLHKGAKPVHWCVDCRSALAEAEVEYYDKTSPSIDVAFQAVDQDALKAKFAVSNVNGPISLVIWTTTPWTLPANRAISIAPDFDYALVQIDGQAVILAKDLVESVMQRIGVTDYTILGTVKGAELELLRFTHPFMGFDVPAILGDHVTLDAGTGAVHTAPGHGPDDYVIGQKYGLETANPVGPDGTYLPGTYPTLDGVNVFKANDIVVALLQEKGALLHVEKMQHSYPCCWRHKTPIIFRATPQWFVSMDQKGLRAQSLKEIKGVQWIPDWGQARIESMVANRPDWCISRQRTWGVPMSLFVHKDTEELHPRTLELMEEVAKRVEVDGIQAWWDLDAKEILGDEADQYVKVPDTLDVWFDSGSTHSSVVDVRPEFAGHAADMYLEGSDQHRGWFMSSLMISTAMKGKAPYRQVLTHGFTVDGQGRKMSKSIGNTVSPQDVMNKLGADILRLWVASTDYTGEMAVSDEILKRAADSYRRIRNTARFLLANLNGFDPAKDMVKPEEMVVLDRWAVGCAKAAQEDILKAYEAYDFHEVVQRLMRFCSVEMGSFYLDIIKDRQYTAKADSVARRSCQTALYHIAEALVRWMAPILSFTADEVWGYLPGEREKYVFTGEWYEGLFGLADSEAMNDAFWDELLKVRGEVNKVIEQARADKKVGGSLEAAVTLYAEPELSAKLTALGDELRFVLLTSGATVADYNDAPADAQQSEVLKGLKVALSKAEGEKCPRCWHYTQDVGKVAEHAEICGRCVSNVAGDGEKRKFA

SMILES	inhibition
CC[C@H](C)[C@H](N)C(=O)NS(=O)(=O)OC[C@H]1O[C@@H](n2cnc3c(N)ncnc32)[C@H](O)[C@@H]1O	Active
CC[C@H](C)[C@H](N)C(=O)NS(=O)(=O)OC[C@H]1O[C@@H](n2cnc3c(N)nccc32)[C@H](O)[C@@H]1O	40 to 50%

Target: T1, Tyrosine--tRNA ligase (Escherichia coli (strain K12)) (UniProt P0AGJ9)
T1 sequence (whole entry): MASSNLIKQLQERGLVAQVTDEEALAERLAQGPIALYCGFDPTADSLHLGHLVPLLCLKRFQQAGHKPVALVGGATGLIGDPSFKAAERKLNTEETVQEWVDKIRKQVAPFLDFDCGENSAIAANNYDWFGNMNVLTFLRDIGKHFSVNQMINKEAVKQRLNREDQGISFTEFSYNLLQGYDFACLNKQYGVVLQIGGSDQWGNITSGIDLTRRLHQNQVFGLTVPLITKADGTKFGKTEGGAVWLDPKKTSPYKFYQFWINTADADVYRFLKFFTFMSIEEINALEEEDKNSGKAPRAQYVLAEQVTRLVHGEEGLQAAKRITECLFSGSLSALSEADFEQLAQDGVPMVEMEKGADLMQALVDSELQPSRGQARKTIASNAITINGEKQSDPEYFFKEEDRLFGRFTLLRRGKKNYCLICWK
Experiment: as §1, with “Tyrosyl-tRNA” for “Isoleucyl-tRNA”, “tyrosine” for “isoleucine”
Settings: not given
Summary of the method: as §2

SMILES	inhibition
Nc1ncnc2c1ncn2[C@@H]1O[C@H](COS(=O)(=O)NC(=O)[C@@H](N)Cc2ccc(O)cc2)[C@@H](O)[C@H]1O	Active
Nc1nccc2c1ncn2[C@@H]1O[C@H](COS(=O)(=O)NC(=O)[C@@H](N)Cc2ccc(O)cc2)[C@@H](O)[C@H]1O	40 to 50%

Target: Aspartate--tRNA ligase (Escherichia coli (strain K12)) (UniProt P21889)
Sequence (P21889 whole entry, looked up): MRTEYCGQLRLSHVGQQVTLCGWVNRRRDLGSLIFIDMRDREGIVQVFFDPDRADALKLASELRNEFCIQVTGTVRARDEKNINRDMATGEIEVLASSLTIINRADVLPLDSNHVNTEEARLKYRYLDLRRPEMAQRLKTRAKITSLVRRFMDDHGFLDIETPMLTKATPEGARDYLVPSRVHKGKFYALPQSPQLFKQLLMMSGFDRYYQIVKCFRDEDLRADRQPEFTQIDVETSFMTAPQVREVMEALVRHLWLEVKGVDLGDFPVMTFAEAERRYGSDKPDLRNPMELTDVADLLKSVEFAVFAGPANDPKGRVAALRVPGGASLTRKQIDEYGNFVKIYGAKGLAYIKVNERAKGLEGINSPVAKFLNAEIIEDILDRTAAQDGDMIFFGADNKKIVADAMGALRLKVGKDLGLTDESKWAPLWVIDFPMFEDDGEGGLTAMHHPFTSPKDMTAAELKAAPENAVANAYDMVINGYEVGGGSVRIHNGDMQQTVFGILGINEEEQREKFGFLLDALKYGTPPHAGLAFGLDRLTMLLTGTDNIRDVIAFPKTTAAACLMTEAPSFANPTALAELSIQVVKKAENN
Experiment: Inhibition of Aspartate-tRNA synthetase in Escherichia coli K-12 BW28357 S30 extract assessed as reduction in tRNA aminoacylation at 2.5 uM preincubated for 5 mins followed by Escherichia coli tRNA and 14C-labeled aspartic acid addition measured after 5 mins by liquid scintillation counting method
Settings: not given
Summary of the method: as §2

SMILES	inhibition
Nc1nccc2c1ncn2[C@@H]1O[C@H](COS(=O)(=O)NC(=O)[C@@H](N)CC(=O)O)[C@@H](O)[C@H]1O	inactive
Nc1ncnc2c1ncn2[C@@H]1O[C@H](COS(=O)(=O)NC(=O)[C@@H](N)CC(=O)O)[C@@H](O)[C@H]1O	Active

Target: Isoleucine--tRNA ligase (Escherichia coli K-12, UniProt P00956)
Sequence (P00956 whole entry): as the sequence (P00956 whole entry) above
Experiment: Inhibition of Escherichia coli BL21(DE3) Isoleucyl-tRNA synthetase assessed as reduction in tRNA aminoacylation preincubated for 10 mins with Escherichia coli tRNA and 14C-labeled isoleucine followed by ATP addition by liquid scintillation counting method
Settings: read-out: Ki(app)
Summary of the method: (§3)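 Purified E. coli aaRS, expressed in Rosetta 2 (DE3) pLysS: ileRS 50 nM, tyrRS 0.5 nM, leuRS 2.5 nM, aspRS, serRS and glyRS 2 nM each. Buffer was 20 mM Tris, 100 mM KCl, 10 mM MgCl2, 5 mM β-mercaptoethanol, pH 7.5. Enzyme was preincubated 10 min at 37°C with serially diluted compound, 50 µM 14C-amino acid, 2 mg/ml tRNA and pyrophosphatase. Reaction was started with 500 µM ATP and quenched within the linear zone, then TCA-precipitated and counted. Ki app came from Greco-Hakala fits.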

SMILES	Ki [nM]
CC[C@H](C)[C@H](N)C(=O)NS(=O)(=O)OC[C@H]1O[C@@H](n2cnc3c(N)ncnc32)[C@H](O)[C@@H]1O	1.92
CC[C@H](C)[C@H](N)C(=O)NS(=O)(=O)OC[C@H]1O[C@@H](n2cnc3c(N)nccc32)[C@H](O)[C@@H]1O	213

Target: T2, Tyrosine--tRNA ligase (Escherichia coli (strain K12), UniProt P0AGJ9)
T2 sequence (P0AGJ9 whole entry): T1 sequence (whole entry)
Experiment: Inhibition of Escherichia coli BL21(DE3) Tyrosyl-tRNA synthetase assessed as reduction in tRNA aminoacylation preincubated for 10 mins with Escherichia coli tRNA and 14C-labeled tyrosine followed by ATP addition by liquid scintillation counting method
Settings: read-out: Ki(app)
Summary of the method: as §3

SMILES	Ki [nM]
Nc1ncnc2c1ncn2[C@@H]1O[C@H](COS(=O)(=O)NC(=O)[C@@H](N)Cc2ccc(O)cc2)[C@@H](O)[C@H]1O	2.93
Nc1nccc2c1ncn2[C@@H]1O[C@H](COS(=O)(=O)NC(=O)[C@@H](N)Cc2ccc(O)cc2)[C@@H](O)[C@H]1O	29.9

Target: Aspartate--tRNA ligase (Escherichia coli (strain K12), UniProt P21889)
Sequence (P21889 whole entry): as the sequence (P21889 whole entry, looked up) above
Experiment: Inhibition of Escherichia coli BL21(DE3) Aspartyl-tRNA synthetase assessed as reduction in tRNA aminoacylation preincubated for 10 mins with Escherichia coli tRNA and 14C-labeled aspartic acid followed by ATP addition by liquid scintillation counting method
Settings: read-out: Ki(app)
Summary of the method: as §3

SMILES	Ki [nM]
Nc1nccc2c1ncn2[C@@H]1O[C@H](COS(=O)(=O)NC(=O)[C@@H](N)CC(=O)O)[C@@H](O)[C@H]1O	25.3
Nc1ncnc2c1ncn2[C@@H]1O[C@H](COS(=O)(=O)NC(=O)[C@@H](N)CC(=O)O)[C@@H](O)[C@H]1O	0.052

System: Staphylococcus aureus
Experiment: Antibacterial activity against Staphylococcus aureus ATCC 65381 up to 100 uM after 18 to 24 hrs by two fold serial dilution method
Type: functional, organism-based
Settings: not given
Summary of the method: (§4)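 Broth microdilution, twofold series from 100 µM down to 0.39 µM, in LB medium. MIC50 was taken as the lowest concentration giving 50% growth inhibition after 18-24 h incubation at 37.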

SMILES	Activity
Nc1ncnc2c1ncn2[C@@H]1O[C@H](COS(=O)(=O)NC(=O)[C@@H](N)Cc2ccc(O)cc2)[C@@H](O)[C@H]1O	inactive
CC[C@H](C)[C@H](N)C(=O)NS(=O)(=O)OC[C@H]1O[C@@H](n2cnc3c(N)ncnc32)[C@H](O)[C@@H]1O	inactive
CC[C@H](C)[C@H](N)C(=O)NS(=O)(=O)OC[C@H]1O[C@@H](n2cnc3c(N)nccc32)[C@H](O)[C@@H]1O	inactive
Nc1nccc2c1ncn2[C@@H]1O[C@H](COS(=O)(=O)NC(=O)[C@@H](N)CC(=O)O)[C@@H](O)[C@H]1O	inactive
Nc1nccc2c1ncn2[C@@H]1O[C@H](COS(=O)(=O)NC(=O)[C@@H](N)Cc2ccc(O)cc2)[C@@H](O)[C@H]1O	inactive
Nc1ncnc2c1ncn2[C@@H]1O[C@H](COS(=O)(=O)NC(=O)[C@@H](N)CC(=O)O)[C@@H](O)[C@H]1O	inactive

System: Staphylococcus epidermidis
Experiment: Antibacterial activity against Staphylococcus epidermidis RP62A up to 100 uM after 18 to 24 hrs by two fold serial dilution method
Type: functional, organism-based
Settings: not given
Summary of the method: as §4

SMILES	Activity
Nc1ncnc2c1ncn2[C@@H]1O[C@H](COS(=O)(=O)NC(=O)[C@@H](N)Cc2ccc(O)cc2)[C@@H](O)[C@H]1O	inactive
CC[C@H](C)[C@H](N)C(=O)NS(=O)(=O)OC[C@H]1O[C@@H](n2cnc3c(N)ncnc32)[C@H](O)[C@@H]1O	inactive
CC[C@H](C)[C@H](N)C(=O)NS(=O)(=O)OC[C@H]1O[C@@H](n2cnc3c(N)nccc32)[C@H](O)[C@@H]1O	inactive
Nc1nccc2c1ncn2[C@@H]1O[C@H](COS(=O)(=O)NC(=O)[C@@H](N)CC(=O)O)[C@@H](O)[C@H]1O	inactive
Nc1nccc2c1ncn2[C@@H]1O[C@H](COS(=O)(=O)NC(=O)[C@@H](N)Cc2ccc(O)cc2)[C@@H](O)[C@H]1O	inactive
Nc1ncnc2c1ncn2[C@@H]1O[C@H](COS(=O)(=O)NC(=O)[C@@H](N)CC(=O)O)[C@@H](O)[C@H]1O	inactive

System: Kocuria rhizophila
Experiment: Antibacterial activity against Kocuria rhizophila ATCC 9341 up to 100 uM after 18 to 24 hrs by two fold serial dilution method
Type: functional, organism-based
Settings: DC2201
Summary of the method: as §4

SMILES	Activity
Nc1ncnc2c1ncn2[C@@H]1O[C@H](COS(=O)(=O)NC(=O)[C@@H](N)Cc2ccc(O)cc2)[C@@H](O)[C@H]1O	inactive
CC[C@H](C)[C@H](N)C(=O)NS(=O)(=O)OC[C@H]1O[C@@H](n2cnc3c(N)ncnc32)[C@H](O)[C@@H]1O	inactive
CC[C@H](C)[C@H](N)C(=O)NS(=O)(=O)OC[C@H]1O[C@@H](n2cnc3c(N)nccc32)[C@H](O)[C@@H]1O	inactive
Nc1nccc2c1ncn2[C@@H]1O[C@H](COS(=O)(=O)NC(=O)[C@@H](N)CC(=O)O)[C@@H](O)[C@H]1O	inactive
Nc1nccc2c1ncn2[C@@H]1O[C@H](COS(=O)(=O)NC(=O)[C@@H](N)Cc2ccc(O)cc2)[C@@H](O)[C@H]1O	inactive
Nc1ncnc2c1ncn2[C@@H]1O[C@H](COS(=O)(=O)NC(=O)[C@@H](N)CC(=O)O)[C@@H](O)[C@H]1O	inactive

System: Escherichia coli
Experiment: Antibacterial activity against Escherichia coli NCIB 8743 up to 100 uM after 18 to 24 hrs by two fold serial dilution method
Type: functional, organism-based
Settings: not given
Summary of the method: as §4

SMILES	Activity
Nc1ncnc2c1ncn2[C@@H]1O[C@H](COS(=O)(=O)NC(=O)[C@@H](N)Cc2ccc(O)cc2)[C@@H](O)[C@H]1O	inactive
CC[C@H](C)[C@H](N)C(=O)NS(=O)(=O)OC[C@H]1O[C@@H](n2cnc3c(N)ncnc32)[C@H](O)[C@@H]1O	inactive
CC[C@H](C)[C@H](N)C(=O)NS(=O)(=O)OC[C@H]1O[C@@H](n2cnc3c(N)nccc32)[C@H](O)[C@@H]1O	inactive
Nc1nccc2c1ncn2[C@@H]1O[C@H](COS(=O)(=O)NC(=O)[C@@H](N)CC(=O)O)[C@@H](O)[C@H]1O	inactive
Nc1nccc2c1ncn2[C@@H]1O[C@H](COS(=O)(=O)NC(=O)[C@@H](N)Cc2ccc(O)cc2)[C@@H](O)[C@H]1O	inactive
Nc1ncnc2c1ncn2[C@@H]1O[C@H](COS(=O)(=O)NC(=O)[C@@H](N)CC(=O)O)[C@@H](O)[C@H]1O	inactive

System: Pseudomonas aeruginosa
Experiment: Antibacterial activity against Pseudomonas aeruginosa PAO1 up to 100 uM after 18 to 24 hrs by two fold serial dilution method
Type: functional, organism-based
Settings: not given
Summary of the method: as §4

SMILES	Activity
Nc1ncnc2c1ncn2[C@@H]1O[C@H](COS(=O)(=O)NC(=O)[C@@H](N)Cc2ccc(O)cc2)[C@@H](O)[C@H]1O	inactive
CC[C@H](C)[C@H](N)C(=O)NS(=O)(=O)OC[C@H]1O[C@@H](n2cnc3c(N)ncnc32)[C@H](O)[C@@H]1O	inactive
CC[C@H](C)[C@H](N)C(=O)NS(=O)(=O)OC[C@H]1O[C@@H](n2cnc3c(N)nccc32)[C@H](O)[C@@H]1O	inactive
Nc1nccc2c1ncn2[C@@H]1O[C@H](COS(=O)(=O)NC(=O)[C@@H](N)CC(=O)O)[C@@H](O)[C@H]1O	inactive
Nc1nccc2c1ncn2[C@@H]1O[C@H](COS(=O)(=O)NC(=O)[C@@H](N)Cc2ccc(O)cc2)[C@@H](O)[C@H]1O	inactive
Nc1ncnc2c1ncn2[C@@H]1O[C@H](COS(=O)(=O)NC(=O)[C@@H](N)CC(=O)O)[C@@H](O)[C@H]1O	inactive
